The record followed here is ChEMBL document CHEMBL1144851, “Opioids and efflux transporters. Part 2: P-glycoprotein substrate activity of 3- and 6-substituted morphine analogs” (J Med Chem, 2008).

The target of series [1] is Kappa-type opioid receptor (Homo sapiens, UniProt P41145). The series can be described thus: Displacement of [3H]diprenorphine from recombinant kappa opioid receptor expressed in CHO cells. In kind it is cell-based.
Series [2] concerns the target Delta-type opioid receptor (Homo sapiens, UniProt P41143). The series can be described thus: Displacement of [3H]diprenorphine from recombinant delta opioid receptor expressed in C6 cells. In kind it is cell-based. A digest of the protocol:
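Competitive binding against [3H]diprenorphine in membranes of C6 rat glioma cells expressing recombinant δ opioid receptor; Ki from three experiments run in duplicate, mean ± SEM.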
A general note: In a radioligand displacement assay an active substance lowers the binding of a labelled ligand.

For another series, the target named is Mu-type opioid receptor (Homo sapiens, UniProt P35372). The experiment in a line: Displacement of [3H]diprenorphine from recombinant mu opioid receptor expressed in C6 cells. The series is classed as cell-based.
Mu-type opioid receptor, sequence (P35372 whole entry): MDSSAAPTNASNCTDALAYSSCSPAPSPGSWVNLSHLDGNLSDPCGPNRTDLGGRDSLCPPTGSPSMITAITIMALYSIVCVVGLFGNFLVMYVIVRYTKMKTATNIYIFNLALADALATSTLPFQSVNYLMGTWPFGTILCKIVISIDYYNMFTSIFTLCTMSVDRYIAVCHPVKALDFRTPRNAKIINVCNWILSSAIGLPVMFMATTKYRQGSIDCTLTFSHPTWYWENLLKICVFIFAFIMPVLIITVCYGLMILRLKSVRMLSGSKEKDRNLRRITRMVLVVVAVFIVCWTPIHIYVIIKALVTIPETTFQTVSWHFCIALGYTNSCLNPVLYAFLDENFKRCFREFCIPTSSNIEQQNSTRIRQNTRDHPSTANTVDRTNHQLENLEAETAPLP
The nature of series [3]: Selectivity for recombinant mu opioid receptor over recombinant delta opioid receptor. A digest of the protocol: (§1)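 Ratios of Ki values from [3H]diprenorphine displacement in membranes of C6 rat glioma cells expressing µ or δ receptors and CHO cells expressing κ receptor; three experiments in duplicate.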
Series [4] is described as follows: Selectivity for recombinant mu opioid receptor over recombinant kappa opioid receptor. An outline of the steps:
as §1

The target of series [5] is ATP-dependent translocase ABCB1 (Homo sapiens, UniProt P08183). The experiment in a line: Effect on human recombinant Pgp-mediated ATP consumption assessed as inhibition of ATPase activity at 200 uM by Pgp-Glo assay. A digest of the protocol: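 Recombinant human P-gp incubated with 200 µM compound in P-gp-Glo buffer, four wells each; started with MgATP (10 mM), quenched after 40 min with firefly luciferase ATP detection reagent, luminescence read 60 min later. Untreated, vanadate (100 µM) and verapamil (200 µM) controls; mean ± SEM, t-test.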
ATP-dependent translocase ABCB1, sequence (P08183 whole entry): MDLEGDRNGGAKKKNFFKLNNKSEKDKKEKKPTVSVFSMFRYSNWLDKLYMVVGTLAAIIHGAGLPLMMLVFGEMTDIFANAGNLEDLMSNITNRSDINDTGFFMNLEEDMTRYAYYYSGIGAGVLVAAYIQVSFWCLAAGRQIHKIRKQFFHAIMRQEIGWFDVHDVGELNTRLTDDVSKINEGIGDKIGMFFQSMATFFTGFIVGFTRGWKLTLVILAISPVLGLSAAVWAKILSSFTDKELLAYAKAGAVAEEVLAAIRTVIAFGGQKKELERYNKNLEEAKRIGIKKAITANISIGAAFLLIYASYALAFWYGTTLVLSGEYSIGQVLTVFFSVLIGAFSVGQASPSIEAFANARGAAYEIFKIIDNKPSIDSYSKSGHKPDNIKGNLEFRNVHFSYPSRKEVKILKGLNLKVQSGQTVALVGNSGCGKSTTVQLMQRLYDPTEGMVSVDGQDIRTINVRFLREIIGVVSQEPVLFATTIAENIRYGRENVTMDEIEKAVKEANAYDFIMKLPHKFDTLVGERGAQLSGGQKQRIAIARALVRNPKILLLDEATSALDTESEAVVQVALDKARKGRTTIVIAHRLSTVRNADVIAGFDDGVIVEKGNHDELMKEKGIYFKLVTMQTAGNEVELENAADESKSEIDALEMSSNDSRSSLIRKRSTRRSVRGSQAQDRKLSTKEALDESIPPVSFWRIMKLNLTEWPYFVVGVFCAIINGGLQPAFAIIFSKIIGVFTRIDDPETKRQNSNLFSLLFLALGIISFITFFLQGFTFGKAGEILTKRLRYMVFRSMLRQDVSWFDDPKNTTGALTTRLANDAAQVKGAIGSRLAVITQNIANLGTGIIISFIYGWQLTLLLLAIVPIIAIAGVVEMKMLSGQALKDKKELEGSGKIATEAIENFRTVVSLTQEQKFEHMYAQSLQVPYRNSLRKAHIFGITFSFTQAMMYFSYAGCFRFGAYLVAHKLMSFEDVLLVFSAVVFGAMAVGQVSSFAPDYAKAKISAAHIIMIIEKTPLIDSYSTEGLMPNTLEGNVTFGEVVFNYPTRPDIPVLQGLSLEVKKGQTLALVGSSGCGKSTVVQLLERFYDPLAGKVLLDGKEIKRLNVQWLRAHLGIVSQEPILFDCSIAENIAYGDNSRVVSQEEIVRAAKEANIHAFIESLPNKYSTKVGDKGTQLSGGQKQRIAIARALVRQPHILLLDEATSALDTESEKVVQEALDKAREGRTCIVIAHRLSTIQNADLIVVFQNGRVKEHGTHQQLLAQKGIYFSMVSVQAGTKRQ

In series [6] the test system is Mus musculus. The series can be described thus: Antinociceptive activity in sc dosed mouse by hot plate assay. In kind it is functional. An outline of the steps:
(§2)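 Mice, test compound given subcutaneously; antinociception measured in tail-flick, p-phenylquinone writhing and hot plate assays following CPDD Drug Evaluation Committee protocols. ED50 (mg/kg) with 95% confidence limits.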
A general note: Thermal pain tests record how soon the animal reacts.

For series [7], the system named is Mus musculus. The series can be described thus: Antinociceptive activity in sc dosed mouse by tail flick assay. In kind it is functional. An outline of the steps:
as §2

Series [8] concerns Mus musculus. The experiment in a line: Antinociceptive activity in sc dosed mouse by p-phenylquinone writhing assay. The series is classed as functional. A digest of the protocol:
as §2
Background: In writhing tests, fewer writhes than in controls are read as antinociception.

Delta-type opioid receptor, sequence (P41143 whole entry): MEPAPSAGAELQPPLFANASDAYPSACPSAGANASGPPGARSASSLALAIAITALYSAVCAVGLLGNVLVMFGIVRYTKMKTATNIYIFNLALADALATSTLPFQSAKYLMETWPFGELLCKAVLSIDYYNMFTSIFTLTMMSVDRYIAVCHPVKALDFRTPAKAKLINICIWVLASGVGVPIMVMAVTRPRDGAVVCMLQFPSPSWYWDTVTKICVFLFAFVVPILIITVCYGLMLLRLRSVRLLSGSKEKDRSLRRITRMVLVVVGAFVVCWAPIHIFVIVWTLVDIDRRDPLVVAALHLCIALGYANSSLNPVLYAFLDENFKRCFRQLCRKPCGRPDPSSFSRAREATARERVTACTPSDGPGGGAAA
Kappa-type opioid receptor, sequence (P41145 whole entry): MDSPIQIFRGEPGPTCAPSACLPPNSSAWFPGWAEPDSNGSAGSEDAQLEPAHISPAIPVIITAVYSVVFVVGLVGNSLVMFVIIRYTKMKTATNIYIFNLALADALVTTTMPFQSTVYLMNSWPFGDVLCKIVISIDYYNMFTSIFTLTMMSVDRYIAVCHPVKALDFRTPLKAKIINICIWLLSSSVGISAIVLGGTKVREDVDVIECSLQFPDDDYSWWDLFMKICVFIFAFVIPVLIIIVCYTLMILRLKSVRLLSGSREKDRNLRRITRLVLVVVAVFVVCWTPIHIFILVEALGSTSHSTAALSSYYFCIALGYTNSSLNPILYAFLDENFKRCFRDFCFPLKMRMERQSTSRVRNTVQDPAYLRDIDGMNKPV

The Ki is the equilibrium dissociation constant of an inhibitor or competing ligand from its target. As for `CO[C@H]1C=C[C@H]2[C@H]3Cc4ccc(O)c5c4[C@@]2(CCN3C)[C@H]1O5` [HETEROCODEINE], the inhibition constant (Ki) in series [1] worked out at 22.8 nM; in series [2], 65.8 nM.

On to `COc1ccc2c3c1O[C@H]1CC=C[C@H]4[C@@H](C2)N(C)CC[C@]314`, for which the results for the Ki (at Mu-type opioid receptor; in series [1]; in [2]) were 305 nM, 3090 nM and 4520 nM, respectively. The Ratio Ki in series [3] amounted to 15; in series [4] it was 10. For the same compound, the result in series [5] was Active.

The ED50 is the dose at which the effect has come halfway, by size or by number of responders. Read a low ED50 as an effect at a small dose. For the compound `CN1CC[C@]23c4c5ccc(O)c4O[C@H]2CC=C[C@H]3[C@H]1C5`, the Ki on Mu-type opioid receptor was 2.1 nM; in series [1] it was 45.5 nM; in series [2], 11.8 nM. In addition, the ED50 in the series with Mus musculus [6] was determined as 0.33 mg/kg; in the series on Mus musculus [7], 0.2 mg/kg; with Mus musculus [8], 0.03 mg/kg. For the same compound, the Ratio Ki in series [3] stood at 4; in [4], 16. Moreover, the result in [5] was Active.

For the compound `CN1CC[C@]23c4c5cccc4O[C@H]2CCC[C@H]3[C@H]1C5`, the results for the Ki (at Mu-type opioid receptor; in series [1]; in [2]) were 22.9 nM, 589 nM and 241 nM, respectively. In addition, the Ratio Ki turned out to be 11 in series [3] and 26 in series [4].

`COc1ccc2c3c1O[C@H]1[C@@H](OC)C=C[C@H]4[C@@H](C2)N(C)CC[C@@]341`: the inhibitory constant (Ki) on Mu-type opioid receptor was determined as 1910 nM; in series [1], 5430 nM; in series [2], 4410 nM. In addition, the Ratio Ki is 2 in series [3] and 3 in series [4].

Take `CN1CC[C@]23c4c5cccc4O[C@H]2[C@@H](O)CC[C@H]3[C@H]1C5`: the Ki on Mu-type opioid receptor came to 122 nM; in series [1] it was 4910 nM; in series [2] it was 5250 nM. For the same compound, the Ratio Ki in [3] amounted to 43; in [4] it was 40. The outcome in [5] was Active.

With `CO[C@H]1CC[C@H]2[C@H]3Cc4cccc5c4[C@@]2(CCN3C)[C@H]1O5`, the Ki on Mu-type opioid receptor amounted to 524 nM; in series [1], 11600 nM; in [2], 8830 nM. The Ratio Ki in series [3] is 17; in series [4], 22.
